Here are results for 36 compounds from ChEMBL document CHEMBL1147685, “Synthesis and SAR of 1,9-dihydro-9-hydroxypyrazolo[3,4-b]quinolin-4-ones as novel, selective c-Jun N-terminal kinase inhibitors” (Bioorg Med Chem Lett, 2006).

Each structure is given as a SMILES string. A value given as a limit tells only on which side of the number the result lay.

In data set [1] the target is Mitogen-activated protein kinase 8 (Homo sapiens, UniProt P45983). Description: Inhibition of JNK1.
Data set [2] has as its target c-Jun N-terminal kinase, JNK (Homo sapiens, UniProt P45983+P53779+P45984). Description: Inhibition of TNF-alpha-stimulated cJun phosphorylation in HepG2 cells. In kind it is functional, cell-based. In outline: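 Cell-based ELISA in HepG2 cells detecting phospho-c-Jun after TNFa stimulation. Inhibition of c-Jun phosphorylation read out and expressed as IC50.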
In data set [3] the target is Mitogen-activated protein kinase 9 (Homo sapiens, UniProt P45984). Description: Inhibition of JNK2.
Sequence of Mitogen-activated protein kinase 9 (P45984 whole entry): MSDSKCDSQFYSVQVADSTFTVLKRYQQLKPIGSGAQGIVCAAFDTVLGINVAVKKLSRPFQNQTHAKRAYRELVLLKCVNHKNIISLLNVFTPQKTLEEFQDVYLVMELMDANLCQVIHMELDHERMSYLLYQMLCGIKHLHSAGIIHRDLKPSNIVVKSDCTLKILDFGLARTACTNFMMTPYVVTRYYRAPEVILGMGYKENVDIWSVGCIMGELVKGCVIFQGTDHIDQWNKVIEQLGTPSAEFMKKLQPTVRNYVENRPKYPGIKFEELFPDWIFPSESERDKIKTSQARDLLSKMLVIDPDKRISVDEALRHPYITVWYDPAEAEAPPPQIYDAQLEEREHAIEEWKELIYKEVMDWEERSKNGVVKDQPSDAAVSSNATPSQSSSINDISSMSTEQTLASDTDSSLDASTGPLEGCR
The next data set concerns the target MAP kinase p38 (Homo sapiens, UniProt O15264+Q15759+Q16539+P53778). Put plainly: Inhibition of p38. It counts as protein assay.
In data set [4] the target is Mitogen-activated protein kinase 1 (Homo sapiens, UniProt P28482). Put plainly: Inhibition of ERK2.
Sequence of Mitogen-activated protein kinase 1 (P28482 whole entry): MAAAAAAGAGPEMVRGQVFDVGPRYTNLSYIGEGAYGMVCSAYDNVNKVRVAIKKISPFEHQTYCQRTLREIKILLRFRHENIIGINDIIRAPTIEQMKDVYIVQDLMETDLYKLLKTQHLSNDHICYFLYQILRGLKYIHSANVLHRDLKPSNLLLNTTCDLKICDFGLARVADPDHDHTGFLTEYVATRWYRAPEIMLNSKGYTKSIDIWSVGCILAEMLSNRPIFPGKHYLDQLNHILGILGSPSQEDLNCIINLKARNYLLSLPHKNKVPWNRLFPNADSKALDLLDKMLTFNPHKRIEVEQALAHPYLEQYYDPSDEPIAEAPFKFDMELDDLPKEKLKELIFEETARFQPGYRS
Data set [5] can be described thus: Stability in human liver microsome after 30 mins. It counts as ADME. To be noted: liver microsomes, read-out: Stability. The method, boiled down:
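Parent compound incubated with human liver microsomes for 30 min. Percentage of parent recovered afterwards was measured.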

Sequence of Mitogen-activated protein kinase 8 (P45983 whole entry): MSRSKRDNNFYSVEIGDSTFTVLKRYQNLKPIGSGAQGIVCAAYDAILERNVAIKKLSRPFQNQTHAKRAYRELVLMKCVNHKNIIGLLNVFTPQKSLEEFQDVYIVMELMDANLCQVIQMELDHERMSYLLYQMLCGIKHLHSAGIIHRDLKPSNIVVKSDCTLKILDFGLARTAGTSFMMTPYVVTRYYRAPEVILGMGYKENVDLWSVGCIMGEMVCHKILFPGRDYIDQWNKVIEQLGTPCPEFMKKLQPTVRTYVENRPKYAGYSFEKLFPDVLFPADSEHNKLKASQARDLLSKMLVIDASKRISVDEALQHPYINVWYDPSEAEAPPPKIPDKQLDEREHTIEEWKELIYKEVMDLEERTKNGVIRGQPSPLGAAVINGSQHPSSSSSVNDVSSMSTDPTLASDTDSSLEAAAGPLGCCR

For `Cc1nn(C)c2nc3ccc(Cl)cc3c(O)c12`, the IC50 in data set [1] is more than 10 µM.
For `Cn1nc(CCC(=O)O)c2c(=O)c3cc(Cl)ccc3n(O)c21`, in data set [1], the concentration for half-maximal inhibition (IC50) is more than 10 µM.
As for `Cn1nc(CCCC(=O)O)c2c(=O)c3cc(Cl)ccc3n(O)c21`, the figures for the IC50 in data set [1] and in data set [2] were 2.74 µM and more than 30 µM, respectively.
For `CNC(=O)Cn1nc(C)c2c(=O)c3cc(Cl)ccc3n(O)c21`, the results for the IC50 in data set [1] and in data set [2] were 8.77 µM and more than 30 µM, respectively.
In the case of `Cc1nn(CCO)c2c1c(=O)c1cc(Cl)ccc1n2O`, the IC50 was 7.67 µM in data set [1] and more than 30 µM in data set [2].
As to `Cn1nc(C(F)(F)F)c2c(=O)c3cc(Cl)c(Cl)cc3n(O)c21`, the IC50 was 5.14 µM in data set [1] and more than 30 µM in data set [2].
Take `Cn1nc(CCN)c2c(=O)c3cc(Cl)ccc3n(O)c21`: the IC50 in data set [1] is 2.83 µM; in data set [2], more than 30 µM.
`Cc1nn(C)c2c1c(=O)c1ccccc1n2O` returned an IC50 in data set [1] of more than 10 µM.
In turn, `Cn1nc(C(C)(C)C)c2c(=O)c3cc(Cl)ccc3n(O)c21` returned an IC50 in data set [1] of more than 10 µM.
As to `COc1cc(Cl)cc2c(=O)c3c(C(F)(F)F)nn(C)c3n(O)c12`, the IC50 in data set [1] is more than 10 µM.
`CCc1nn(C)c2c1c(=O)c1cc(Cl)ccc1n2O`: the IC50 worked out at 0.96 µM in data set [1] and 32 µM in data set [2].
In the case of `Cc1nn(C)c2c1c(=O)c1cc(Cl)ccc1n2O`, the concentration for half-maximal inhibition (IC50) was 3.1 µM in data set [3], more than 50 µM on MAP kinase p38, more than 50 µM in data set [4] and more than 30 µM in data set [2]. Besides, the remaining at 0.5 h in data set [5] was found to be 100%.
As for `CCNC(=O)NCCCc1nn(C)c2c1c(=O)c1cc(Cl)ccc1n2O`, the IC50 in data set [1] was 0.5 µM; in data set [2] it was more than 30 µM.
For `Cn1c2[n+]([O-])c3ccc(Cl)cc3c(=O)c-2c2n1C(=O)NCC2`, the IC50 worked out at 0.29 µM in data set [1] and 0.85 µM in data set [2].
On to `CN(C)c1cc2c(cc1Cl)c(=O)c1c(C(F)(F)F)nn(C)c1n2O`, for which, in data set [1], the IC50 is more than 10 µM.
On to `CCOC(=O)Cn1nc(C)c2c(=O)c3cc(Cl)ccc3n(O)c21`, for which the values for the IC50 in data set [1] and in data set [2] were 7.64 µM and more than 30 µM, respectively.
`Cc1nn(C)c2c1c(=O)c1cc(Cl)ccc1n2OCc1ccccc1` displayed an IC50 in data set [1] of more than 10 µM.
As for `Cc1nn(CC(=O)O)c2c1c(=O)c1cc(Cl)ccc1n2O`, the IC50 is 4.41 µM in data set [1] and more than 30 µM in data set [2].
`CCOn1c2ccc(Cl)cc2c(=O)c2c(C)nn(C)c21`: the IC50 worked out at 2.78 µM in data set [1] and 10.6 µM in data set [2].
The matching figures for `CC(C)c1nn(C)c2c1c(=O)c1cc(Cl)ccc1n2O`: 2.64 µM and more than 30 µM.
In turn, `Cc1nn(C)c2c1c(=O)c1cc(-c3cc[nH]n3)ccc1n2O` showed an IC50 in data set [1] of more than 10 µM.
On to `Cc1nn(C)c2c1c(=O)c1cc(Cl)ccc1n2OC(C)C`, for which the IC50 in data set [1] was more than 10 µM.
For `Cc1nn(C)c2c1c(=O)c1cc(-c3ccccc3)ccc1n2O`, in data set [1], the IC50 is more than 10 µM.
In the case of `COn1c2ccc(Cl)cc2c(=O)c2c(C)nn(C)c21`, the half-maximal inhibitory concentration (IC50) was found to be 4.59 µM in data set [1] and 19.4 µM in data set [2].
With `Cc1nn(C)c2c1c(=O)c1cc(Cl)ccc1n2OC1CCCC1`, the IC50 in data set [1] is more than 10 µM.
Regarding `CCCCc1nn(C)c2c1c(=O)c1cc(Cl)ccc1n2O`, the IC50 is 0.52 µM in data set [1] and more than 30 µM in data set [2].
The matching figures for `CCOC(=O)NCCc1nn(C)c2c1c(=O)c1cc(Cl)ccc1n2O`: 0.43 µM and more than 30 µM.
In turn, `COC(=O)c1nn(C)c2c1c(=O)c1cc(Cl)ccc1n2O` had an IC50 in data set [1] of more than 10 µM.
`Cn1nc(-c2ccc(N)cc2)c2c(=O)c3cc(Cl)ccc3n(O)c21`: the IC50 in data set [1] was more than 10 µM.
Consider `COCCc1nn(C)c2c1c(=O)c1cc(Cl)ccc1n2O`, for which the IC50 turned out to be 2.41 µM in data set [1] and 14.7 µM in data set [2].
Turning to `Cn1nc(C(F)(F)F)c2c(=O)c3c(Cl)c(Cl)ccc3n(O)c21`, the IC50 in data set [1] is more than 10 µM.
On to `CCCc1nn(C)c2c1c(=O)c1cc(Cl)ccc1n2O`, for which the results for the IC50 in data set [1] and in data set [2] were 1.31 µM and 26.6 µM, respectively.
For the compound `Cc1nn(C)c2c1c(=O)c1cc(Br)ccc1n2O`, the IC50 in data set [1] is 0.92 µM; in data set [2] it was more than 30 µM.
On to `CC(=O)NCCc1nn(C)c2c1c(=O)c1cc(Cl)ccc1n2O`, for which the IC50 in data set [1] was 0.78 µM; in data set [2], more than 30 µM.
Regarding `CNC(=O)CCCc1nn(C)c2c1c(=O)c1cc(Cl)ccc1n2O`, the IC50 in data set [1] is 0.75 µM; in data set [2], more than 30 µM.
In the case of `CCn1nc(C)c2c(=O)c3cc(Cl)ccc3n(O)c21`, the IC50 was 4.19 µM in data set [1] and more than 30 µM in data set [2].
